From ChEMBL document CHEMBL2157999, “Potent small molecule Hedgehog agonists induce VEGF expression in vitro” (Bioorg Med Chem, 2012)
pEC50, pIC50: −log10 of the molar value. Active and inactive are the calls of the source. The calls are words filed in the database; no cut-off is given here.

Legend:
Sonic hedgehog protein = Sonic hedgehog protein (Mus musculus, UniProt Q62226); assay: Activation of Shh pathway in mouse Shh-Light II cells assessed as induction of gli1 expression after 48 hrs by […] luminescence assay; format: functional, cell-based
How it was run: (§1)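 Shh-Light II cells were given compounds from DMSO stocks (final DMSO 0.1%; top concentration 1000 nm) for 48 h, then PBS-washed and lysed. Gli reporter luminescence was measured by dual-luciferase and normalized to constitutive Renilla. EC50 came from a Hill-slope fit of RLU/s versus concentration. 2–4 independent experiments, each in technical triplicate.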

HUVEC [1] = assay: Cytotoxicity against HUVEC up to 10 uM after 24 hrs by WST-1 assay; format: cell-based; conditions: human
How it was run: (§2)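 HUVEC were seeded at 7500 cells/well and exposed to a compound concentration series (<0.5% DMSO) for 24 h. WST-1 was then added and incubated 24 h. Absorbance at 440 and 650 nm was read, and the absorbance difference was plotted against concentration.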

HUVEC [2] = assay: Induction of HUVEC proliferation after 48 hrs by BrdU-incorporation assay; format: functional, cell-based; conditions: Homo sapiens
How it was run: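 HUVEC were seeded at 5000 cells/well. After 24 h the medium was swapped for a compound dilution series (≤0.5% DMSO) and incubated 48 h. BrdU incorporation was read by chemiluminescent ELISA.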

HUVEC [3] = assay: Induction of angiogenesis in HUVEC assessed as formation of cell sprouts after 48 hrs by 3D spheroid angiogenesis assay; conditions: Homo sapiens
[4] = molecular target: Sonic hedgehog protein (Mus musculus) (UniProt Q62226); assay: Activation of Shh pathway in mouse Shh-Light II cells assessed as induction of gli1 expression at 1 uM after 48 hrs by […] luminescence assay; format: functional, cell-based; how it was run: as §1
[5] = molecular target: Sonic hedgehog protein (Homo sapiens) (UniProt Q15465); assay: Activation of Shh pathway in human foreskin fibroblasts assessed as increase in VEGF expression after 48 hrs by ELISA
How it was run: (§3)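 Primary foreskin fibroblasts were plated in DMEM with 10% FBS for 24 h, washed free of nonadherent cells and reseeded at 14000 cells/well. After 72 h the medium was replaced with compound (0.1–1.0 µm range, <0.1% DMSO). Cells were held 48 h at 37 °C, 5% CO2. Three independent experiments.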

[6] = molecular target: Sonic hedgehog protein (Homo sapiens) (UniProt Q15465); assay: Activation of Shh pathway in human foreskin fibroblasts assessed as increase in VEGF expression at 0.1 to 1 uM after 48 hrs by ELISA relative to control; how it was run: as §3
[7] = molecular target: Sonic hedgehog protein (Homo sapiens) (UniProt Q15465); assay: Activation of Shh pathway in human foreskin fibroblasts assessed as induction of maximum VEGF expression at 1 uM after 48 hrs by ELISA relative to control; how it was run: as §3
HUVEC [8] = assay: Cytotoxicity against HUVEC after 24 hrs by WST-1 assay; format: cell-based; conditions: Homo sapiens; how it was run: as §2
[9] = molecular target: Sonic hedgehog protein (Homo sapiens) (UniProt Q15465); assay: Activation of Shh pathway in human foreskin fibroblasts assessed as induction of maximum VEGF expression at 0.5 uM after 48 hrs by ELISA relative to control; how it was run: as §3
[10] = Ratio of compound IC50 to SAG IC50 for HUVEC; format: ADME, cell-based; conditions: human, HUVEC cells; read-out: Ratio IC50

Sonic hedgehog protein, sequence (Q62226 25-198 limits assumed): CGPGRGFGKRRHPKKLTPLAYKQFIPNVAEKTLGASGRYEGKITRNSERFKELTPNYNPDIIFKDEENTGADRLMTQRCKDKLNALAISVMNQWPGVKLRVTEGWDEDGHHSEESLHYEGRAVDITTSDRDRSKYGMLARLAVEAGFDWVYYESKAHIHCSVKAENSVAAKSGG
Sonic hedgehog protein (Homo sapiens), sequence (Q15465 24-197 limits assumed): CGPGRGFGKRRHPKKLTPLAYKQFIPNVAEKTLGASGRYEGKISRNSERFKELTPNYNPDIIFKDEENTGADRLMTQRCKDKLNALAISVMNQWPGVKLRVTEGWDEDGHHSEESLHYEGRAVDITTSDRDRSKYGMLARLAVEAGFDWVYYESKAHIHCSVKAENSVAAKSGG

Row | Compound | Activity [4] | Activity (HUVEC [2]) | Activity (HUVEC [3]) | other results
1 | CN[C@H]1CC[C@H](N(Cc2cccc(-c3ccncc3)c2)C(=O)c2ccc(-c3ccccc3)o2)CC1 |  | inactive | inactive | pEC50 (Sonic hedgehog protein): 7.27; Activity (HUVEC [1]): Non-toxic
2 | CCOc1cc(C(=O)N(Cc2cccc(-c3ccncc3)c2)[C@H]2CC[C@H](NC)CC2)cc(OCC)c1OCC | inactive | inactive | inactive | 
3 | CN[C@H]1CC[C@H](N(Cc2cccc(-c3ccncc3)c2)C(=O)c2[nH]c3ccccc3c2Cl)CC1 |  | inactive | inactive | pEC50 (Sonic hedgehog protein): 6.93; Activity (HUVEC [1]): Non-toxic
4 | O=C(c1sc2cc(F)ccc2c1Cl)N(Cc1ccco1)C1CCNCC1 | inactive | inactive | inactive | 
5 | CN[C@H]1CC[C@@H](N(Cc2cccc(-c3ccncc3)c2)C(=O)c2sc3ccccc3c2Cl)CC1 |  | inactive | inactive | pEC50 (Sonic hedgehog protein): 7.21; Activity (HUVEC [1]): Non-toxic; Activity [5]: Dose-dependent effect; fold change (FC) [6]: 7; Activity [7]: 23.8 pg/mL
6 | Cc1c(C(=O)N(Cc2cccs2)C2CCNCC2)oc2ccccc12 | inactive | inactive | inactive | 
7 | N#Cc1ccc(CN(C(=O)c2sc3cccc(Cl)c3c2Cl)C2CCNCC2)cc1 | inactive | inactive | inactive | 
8 | CN[C@H]1CC[C@H](N(Cc2ccnc3ccccc23)C(=O)c2sc3ccccc3c2Cl)CC1 | inactive | inactive | inactive | 
9 | CC(=O)Nc1ccc(CN(C(=O)c2sc3ccccc3c2Cl)C2CCNCC2)cc1 | inactive | inactive | inactive | 
10 | N#Cc1ccc(CN(C(=O)c2sc3cc(F)ccc3c2Cl)C2CCNCC2)cc1 | inactive | inactive | inactive | 
11 | Cc1c(C(=O)N(Cc2ccco2)C2CCNCC2)oc2ccccc12 | inactive | inactive | inactive | 
12 | CC(=O)Nc1ccc(CN(C(=O)c2oc3ccccc3c2C)C2CCNCC2)cc1 | inactive | inactive | inactive | 
13 | CN[C@H]1CC[C@H](N(Cc2cccc(-c3ccncc3)c2)C(=O)c2oc3ccccc3c2C)CC1 | inactive | inactive | inactive | 
14 | O=C(c1sc2cccc(Cl)c2c1Cl)N(Cc1ccco1)C1CCNCC1 | inactive | inactive | inactive | 
15 | CN[C@H]1CC[C@H](N(Cc2ccncc2)C(=O)c2sc3ccccc3c2Cl)CC1 | inactive | inactive | inactive | 
16 | CN[C@H]1CC[C@H](N(Cc2cccc(-c3ccncc3)c2)C(=O)c2cc3ccccc3s2)CC1 | inactive | inactive | inactive | 
17 | CN[C@H]1CC[C@H](N(Cc2cccc(-c3ccncc3)c2)C(=O)c2sc3ccccc3c2Cl)CC1 |  | inactive | inactive | pEC50 (Sonic hedgehog protein): 8.06; Activity (HUVEC [1]): Non-toxic; pIC50 (HUVEC [8]): 4.66; Activity [5]: Dose-dependent effect; fold change (FC) [6]: 7; Activity [9]: 29.6 pg/mL
18 | CN[C@H]1CC[C@H](N(Cc2cccc(-c3ccncc3)c2)C(=O)c2sc3cc(F)ccc3c2Cl)CC1 |  | inactive | inactive | pEC50 (Sonic hedgehog protein): 6.76; Activity (HUVEC [1]): Non-toxic; Activity [5]: Dose-dependent effect; fold change (FC) [6]: 7; Activity [7]: 32.2 pg/mL
19 | CN[C@H]1CC[C@H](NCc2cccc(-c3ccncc3)c2)CC1 | inactive | inactive | inactive | 
20 | CC(=O)Nc1ccc(CN(C(=O)c2sc3cc(F)ccc3c2Cl)C2CCNCC2)cc1 | inactive | inactive | inactive | 
21 | CC(=O)Nc1ccc(CN(C(=O)c2sc3cccc(Cl)c3c2Cl)C2CCNCC2)cc1 | inactive | inactive | inactive | 
22 | CN[C@H]1CC[C@@H](N(Cc2cccc(-c3ccncc3)c2)C(=O)c2sc3cccc(Cl)c3c2Cl)CC1 |  | inactive | inactive | pEC50 (Sonic hedgehog protein): 8.12; Activity (HUVEC [1]): Non-toxic
23 | CN[C@H]1CC[C@H](N(Cc2cccc(-c3ccncc3)c2)C(=O)c2sc3cccc(Cl)c3c2Cl)CC1 |  | inactive | inactive | pEC50 (Sonic hedgehog protein): 7.66; Activity (HUVEC [1]): Non-toxic; pIC50 (HUVEC [8]): 3.60; selectivity ratio [10]: 10; Activity [5]: Dose-dependent effect; fold change (FC) [6]: 7; Activity [7]: 32.4 pg/mL
24 | O=C(c1sc2ccccc2c1Cl)N(Cc1ccco1)C1CCNCC1 | inactive | inactive | inactive | 

Second part, led by results:

Row | Activity [4] | Compound | Activity (HUVEC [2]) | Activity (HUVEC [3]) | other results
25 | inactive | O=C(c1sc2ccccc2c1Cl)N(Cc1ccnc2ccccc12)C1CCNCC1 | inactive | inactive | 
26 | inactive | N#Cc1ccc(CN(C(=O)c2sc3ccccc3c2Cl)C2CCNCC2)cc1 | inactive | inactive | 
27 | inactive | O=C(c1sc2cccc(Cl)c2c1Cl)N(Cc1cccc(-c2ccncc2)c1)C1CCNCC1 | inactive | inactive | 
28 | inactive | O=C(c1sc2cc(F)ccc2c1Cl)N(Cc1cccc(-c2ccncc2)c1)C1CCNCC1 | inactive | inactive | 
29 | inactive | O=C(c1sc2ccccc2c1Cl)N(Cc1cccc(Br)c1)C1CCNCC1 | inactive | inactive | 
30 | inactive | O=C(c1sc2ccccc2c1Cl)N(Cc1cccs1)C1CCNCC1 | inactive | inactive | 
31 | inactive | O=C(c1sc2ccccc2c1Cl)N(Cc1cccc(-c2ccncc2)c1)C1CCNCC1 | inactive | inactive | 
32 | inactive | CN[C@H]1CC[C@H](N(Cc2cccc(-c3ccncc3)c2)C(=O)c2sc3cc(Cl)ccc3c2Cl)CC1 | inactive | inactive | 
